Data as given in PMC5940269 (The Journal of Experimental Medicine, 2018).
Like-named read-outs stand apart in the source and are kept apart here.

Columns and labels:
SCW-induced arthritis = test: Streptococcal cell wall; type: in vivo, rat; settings: for paw swelling: oral gavage 2×/day from day 9, CDD-450 5 or 10 mg/kg, CDD-110 1.5 mg/kg
Outline: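 Adult female Lewis rats (180 g) received SCW preparation i.p. at 15 mg/kg, and acute paw edema was tracked on days 2–8. Paw volume was measured by plethysmometer every other day to day 21, and hind paws were scanned by µCT at day 21.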

WT or NOMID BMMs = test: mRNA stability; type: cell-based, mouse; settings: LPS 3 h then 1 µg/ml actinomycin D plus inhibitor
Outline: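 WT and NOMID BMMs were stimulated with 100 ng/ml LPS for 3 h, then exposed simultaneously to 1 µg/ml actinomycin D and test compound, MK2 inhibitor or IKK2 inhibitor. Cells were lysed at 0, 2, 4 or 6 h. After RNA extraction and reverse transcription, SYBR green qPCR tracked decay of IL-1β, IL-6, NLRP3 and TNF-α mRNA. Triplicates, ≥3 independent experiments.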

WT and NOMID BMMs = test: IL-1β secretion by LPS-primed BMMs; type: cell-based, mouse; settings: 100 ng/ml LPS 3 h; WT cells plus 15 µM nigericin 30 min
Outline: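 BMMs were derived over ~5 d in 1:10 CMG 14-12 supernatant (M-CSF source), plated at 10^4/well and kept 24 h. They were pretreated 1 h with vehicle (0.5% DMSO final), test compound or IKK2 inhibitor, then given 100 ng/ml LPS for 3 h without a media change. WT cells then received 15 µM nigericin for 30 min. IL-1β in conditioned media was measured by ELISA; triplicates, ≥3 independent experiments.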

[1] = tested on: WT and NOMID bone marrow macrophages (BMMs); test: qPCR/Western analysis of LPS-induced expression in BMMs; type: cell-based, mouse; settings: for IL-18 expression: in vitro
Outline: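 WT and NOMID BMMs were preincubated 1 h with test compound or IKK2 inhibitor (0.5% DMSO final), then given 100 ng/ml LPS for 3 or 8 h. Transcripts were measured by SYBR green qPCR after RNA extraction and reverse transcription. Protein (NLRP3, pro-caspase-1) was measured by Western blot of RIPA lysates. Triplicates, ≥3 independent experiments.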

p38α–MK2 complex = test: Surface plasmon resonance analysis of p38α binding to immobilized MK2; settings: 10 nM p38α, immobilized GST-MK2
RA synovial fibroblasts = test: IL-1β-induced responses in synovial fibroblasts from an RA patient; type: cell-based, human
Outline: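 Synovial fibroblasts from an RA patient were preincubated 1 h with inhibitors, then given 10 ng/ml IL-1β for 3 h, with transcripts measured by qPCR. For mRNA stability, IL-1β was added for 3 h, then 1 µg/ml actinomycin D plus test compound or IKK2 inhibitor, with cells lysed at 0, 2, 4 or 6 h. For p-MK2 (Thr334) Western blot, cells had 1 h preincubation with 10 µM test compound before IL-1β. Triplicates, ≥2 independent experiments.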

[2] = In vivo tolerability, 14 consecutive days oral gavage; settings: rat
p38α–ATF2 = test: p38α–MK2 and p38α–ATF2 assays; type: biochemical
MK2 phosphorylation = test: Western blot of LPS-stimulated MK2 phosphorylation in BMMs; type: cell-based, mouse; settings: 10 µM CDD-450, 100 ng/ml LPS, WT BMMs
WT BMMs = test: Osteoclast formation in vitro induced by RANKL; type: cell-based, mouse; settings: 50 ng/ml RANKL for 4 d
Outline: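 WT BMMs were plated at 5 × 10^3/well in 1:50 CMG supernatant plus RANKL with DMSO or test compound for 4 d, medium changed every other day, at 37°C, 5% CO2. Cells were fixed 10 min in 3.7% formaldehyde/0.1% Triton X-100, then TRAP-stained 30 min at room temperature. TRAP+ cells with ≥3 nuclei were scored as osteoclasts. Triplicates, ≥3 independent experiments.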

p38α–PRAK = p38α–PRAK (Homo sapiens, UniProt Q16539); test: p38α–MK2 and p38α–PRAK assays; type: biochemical
Chain of p38α–PRAK (Q16539 whole entry): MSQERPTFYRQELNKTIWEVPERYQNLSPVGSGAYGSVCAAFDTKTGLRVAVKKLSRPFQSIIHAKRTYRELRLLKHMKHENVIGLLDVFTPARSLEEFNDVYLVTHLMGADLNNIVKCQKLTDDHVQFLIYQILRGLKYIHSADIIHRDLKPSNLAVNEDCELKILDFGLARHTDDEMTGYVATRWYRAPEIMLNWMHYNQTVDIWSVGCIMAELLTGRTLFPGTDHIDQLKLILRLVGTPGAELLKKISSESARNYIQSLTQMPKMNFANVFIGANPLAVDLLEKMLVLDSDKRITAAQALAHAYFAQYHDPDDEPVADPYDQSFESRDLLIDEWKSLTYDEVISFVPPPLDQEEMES
Chain of p38α–PRAK (Q8IW41 whole entry partner): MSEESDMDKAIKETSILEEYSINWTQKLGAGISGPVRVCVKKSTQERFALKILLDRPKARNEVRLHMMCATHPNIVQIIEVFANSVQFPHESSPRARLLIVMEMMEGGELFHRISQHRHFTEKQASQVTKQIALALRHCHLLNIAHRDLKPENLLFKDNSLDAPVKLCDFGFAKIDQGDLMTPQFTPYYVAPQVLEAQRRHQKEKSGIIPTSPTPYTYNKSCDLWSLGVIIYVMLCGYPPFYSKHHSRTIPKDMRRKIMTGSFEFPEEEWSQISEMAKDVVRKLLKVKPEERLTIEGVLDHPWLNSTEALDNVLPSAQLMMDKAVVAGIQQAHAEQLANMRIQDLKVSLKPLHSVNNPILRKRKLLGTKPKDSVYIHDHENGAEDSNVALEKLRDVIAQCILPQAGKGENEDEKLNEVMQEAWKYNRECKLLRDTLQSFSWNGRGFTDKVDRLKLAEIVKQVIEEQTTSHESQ

NOMID^c mice = test: NOMID^c mice; type: in vivo; settings: CDD-450 chow
Outline: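 Nlrp3fl(D301N)/+;Cre-ERTM mice (C57BL/6) were given tamoxifen i.p., 75 mg/kg every other day, three times weekly for 2 wk; Cre-ERTM littermates were controls. Three-month-old mice received normal or compound chow from 3 d before tamoxifen. Body weight (10–11/group) and survival (12–13/group) were scored every 2–3 d. Endpoint was 4 wk later: decalcified 5-µm bone sections were TRAP-stained and osteoclasts counted on trabecular and cortical surfaces (4–6 mice/group).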

[3] = tested on: LPS-induced production of TNF-α, IL-1β and IL-6; test: LPS-induced cytokine production in various in vitro systems and animal models; type: cell-based
Outline: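 U937 premonocytic cells, grown in RPMI 1640 with 10% FBS, were differentiated with 20 ng/ml PMA for 24 h. They were pretreated with vehicle or test compound, then stimulated with 100 ng/ml LPS for 4 h. TNF-α, IL-1β and IL-6 were measured in conditioned media.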

Pharmacokinetics = test: Pharmacokinetics; parameters: species or system mice, rats, and dogs; settings: in vivo
p38β = p38β (Homo sapiens, UniProt Q15759); test: Kinase selectivity, p38β; type: biochemical; settings: CDD-450 tested at 5 µM
Chain of p38β (Q15759 whole entry): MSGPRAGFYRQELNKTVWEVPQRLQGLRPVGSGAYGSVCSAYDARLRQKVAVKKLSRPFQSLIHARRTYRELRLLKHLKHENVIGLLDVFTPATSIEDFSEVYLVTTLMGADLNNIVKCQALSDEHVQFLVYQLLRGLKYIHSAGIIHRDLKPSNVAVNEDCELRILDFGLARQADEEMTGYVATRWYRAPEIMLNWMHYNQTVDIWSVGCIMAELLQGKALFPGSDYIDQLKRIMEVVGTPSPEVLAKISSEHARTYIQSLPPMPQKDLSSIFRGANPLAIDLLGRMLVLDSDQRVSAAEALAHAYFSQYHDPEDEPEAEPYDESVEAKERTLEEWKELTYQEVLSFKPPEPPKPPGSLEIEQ

[4] = tested on: NLRP3 inflammasome / caspase-1; test: Microscopic analysis of active caspase-1; type: cell-based, mouse; settings: LPS-primed cells, 15 µM nigericin with 10 µM CDD-450, 30 min
Outline: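 BMMs were plated at 5 × 10^4/well for 24 h, primed with 100 ng/ml LPS for 3 h, then treated 30 min with 10 µM test compound and/or 15 µM nigericin. Active caspase-1 was labelled with FLICA FAM-YVAD-FMK (30 min, 37°C). Cells were washed, fixed in 10% buffered formalin and DAPI-counterstained, then imaged by fluorescence microscopy with image analysis.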

cardiac hERG channel = cardiac hERG channel (Homo sapiens, UniProt Q12809); test: hERG channel inhibition
Chain of cardiac hERG channel (Q12809 whole entry): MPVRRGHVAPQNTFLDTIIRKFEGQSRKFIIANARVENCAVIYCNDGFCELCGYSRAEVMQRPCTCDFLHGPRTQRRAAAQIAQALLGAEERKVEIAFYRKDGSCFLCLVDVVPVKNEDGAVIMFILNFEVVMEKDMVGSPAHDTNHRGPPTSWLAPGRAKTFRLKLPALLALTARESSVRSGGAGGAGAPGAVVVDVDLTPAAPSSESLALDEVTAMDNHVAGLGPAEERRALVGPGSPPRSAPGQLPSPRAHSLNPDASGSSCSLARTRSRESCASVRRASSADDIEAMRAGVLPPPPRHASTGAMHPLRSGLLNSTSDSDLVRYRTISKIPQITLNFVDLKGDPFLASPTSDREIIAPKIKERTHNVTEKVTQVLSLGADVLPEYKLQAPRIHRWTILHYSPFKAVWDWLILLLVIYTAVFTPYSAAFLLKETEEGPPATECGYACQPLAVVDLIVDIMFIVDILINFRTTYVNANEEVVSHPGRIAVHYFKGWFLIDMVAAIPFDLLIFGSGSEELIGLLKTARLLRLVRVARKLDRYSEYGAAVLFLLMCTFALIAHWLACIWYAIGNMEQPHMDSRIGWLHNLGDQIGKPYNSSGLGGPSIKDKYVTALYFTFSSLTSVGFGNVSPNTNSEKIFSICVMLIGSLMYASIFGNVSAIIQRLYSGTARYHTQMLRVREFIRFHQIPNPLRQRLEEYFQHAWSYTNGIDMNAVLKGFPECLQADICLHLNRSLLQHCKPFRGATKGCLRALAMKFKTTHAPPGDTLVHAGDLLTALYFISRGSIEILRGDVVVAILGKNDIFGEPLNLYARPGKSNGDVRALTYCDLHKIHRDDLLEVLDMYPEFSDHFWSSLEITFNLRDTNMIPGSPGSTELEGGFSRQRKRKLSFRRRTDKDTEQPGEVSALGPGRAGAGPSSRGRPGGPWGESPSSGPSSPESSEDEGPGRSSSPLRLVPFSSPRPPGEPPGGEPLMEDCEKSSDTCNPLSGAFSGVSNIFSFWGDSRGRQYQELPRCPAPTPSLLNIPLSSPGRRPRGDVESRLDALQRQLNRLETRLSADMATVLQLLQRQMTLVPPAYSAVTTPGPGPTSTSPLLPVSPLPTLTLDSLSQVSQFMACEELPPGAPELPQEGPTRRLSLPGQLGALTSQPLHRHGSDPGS

U937 cells = test: LPS-stimulated phosphorylation of signaling proteins in U937 cells; type: cell-based, human
Outline: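 U937 cells were differentiated into macrophages with 20 ng/ml PMA for 24 h. They were pretreated 1 h with vehicle (0.5% DMSO final) or test compound, then stimulated with 100 ng/ml LPS. Phosphorylation of signalling proteins was assessed by Western blotting, ELISA or MesoScale kits.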

[5] = Cytotoxicity at efficacious concentrations; type: cell-based; settings: efficacious concentrations tested in this study; not depicted
[6] = Body weight of WT mice on CDD-450 chow; type: in vivo
193 kinases = test: Kinase selectivity across the human kinome; type: biochemical; settings: CDD-450 tested at 5 µM
[7] = tested on: LPS-induced TNF-α expression; test: LPS-induced TNF-α production in mice fed inhibitor chow; type: in vivo; settings: CDD-450 chow 1,000 ppm; LPS 0.025 mg/kg for 1 h
Outline: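 Eight-week-old WT female mice (six/group) were fed normal chow or inhibitor chow (1,000 or 516 ppm). At the indicated weeks they were challenged i.v. with Salmonella typhosa LPS, 0.025 mg/kg in saline. Blood was collected by cardiac puncture 60 min later, and serum TNF-α was measured by ELISA.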

[8] = tested on: human PBMC from CAPS patients and healthy control; test: IL-1β production and mRNA stability in human PBMC; type: cell-based
Outline: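 Human PBMC from a CAPS patient or healthy control. For secretion, cells were cultured 16 h at 32°C or 37°C with DMSO or test compound, or with 100 ng/ml LPS for 16 h at 37°C, and IL-1β in conditioned media was measured by ELISA. For mRNA stability, cells got 10 ng/ml LPS for 3 h, then 1 µg/ml actinomycin D plus inhibitor, were lysed at 0–6 h and analysed by SYBR qPCR. Triplicates, ≥2 independent experiments.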

[9] = 100 ng/ml LPS, inhibitor preincubated 1 h
[10] = 10 ng/ml IL-1β 3 h then actinomycin D

CNC(=O)c1ccc(C)c(-n2c(C)cc(OCc3ccc(F)cc3F)c(Br)c2=O)c1 [CDD-110, reference compound]
paw swelling (SCW-induced arthritis): inhibited

Cc1ccc(-c2ccc3c(ccc4sc5c(c43)NC[C@@H](C)NC5=O)n2)cn1 [PF-3644022, reference compound]
degradation of IL-1β mRNA (WT or NOMID BMMs): promoted the degradation | degradation of TNF-α mRNA (WT or NOMID BMMs): promoted the degradation

CN1CCN(c2cc(C(=O)Nc3ccc4c(c3)-c3c(c(C(N)=O)nn3-c3ccc(F)cc3)CC4)c(Cl)cn2)CC1 [PHA-408, reference compound]
IL-1β secretion by LPS-primed WT and NOMID BMMs (WT and NOMID BMMs): inhibited | NLRP3 expression ([1]; 100 ng/ml LPS): decreased | IL-18 expression ([1]; 100 ng/ml LPS): decreased | LPS-induced IL-1β mRNA expression [1, 9]: inhibited

Cc1cnc(-c2ccnc(C(C)(C)O)n2)cc1-n1c(C)cc(OCc2ncc(F)cc2F)c(Cl)c1=O [CDD-450]
stabilization of the p38α–MK2 complex (increased t1/2) relative to p38α–MK2 alone (p38α–MK2 complex): 47.5 × | IL-1β mRNA levels induced by IL-1β (RA synovial fibroblasts; 10 ng/ml IL-1β 3 h): decreased | degradation of TNF-α mRNA induced by IL-1β (RA synovial fibroblasts; [10]): accentuated | loss of IL-1β transcripts (RA synovial fibroblasts; [10]): accelerated | MK2 phosphorylation induced by IL-1β (RA synovial fibroblasts; 10 µM CDD-450, 10 ng/ml IL-1β): blocked | well tolerated exposure relative to the predicted Cmax efficacious exposure [2]: > 30 × | fold more potent in inhibiting p38α–MK2 than p38α–ATF2 (p38α–ATF2): at least 700 × | decay of NLRP3 mRNA (WT or NOMID BMMs): no effect | degradation of IL-1β mRNA (WT or NOMID BMMs): promoted the degradation | degradation of IL-6 mRNA (WT or NOMID BMMs): promoted the degradation | LPS-stimulated MK2 phosphorylation at 15 and 30 min (MK2 phosphorylation): inhibited | LPS-stimulated MK2 phosphorylation at 180 min (MK2 phosphorylation): little effect | in vitro osteoclast formation induced by RANKL (WT BMMs): inhibited | fold more potent in inhibiting p38α–MK2 than p38α–PRAK (p38α–PRAK): at least 700 × | body weight loss of NOMID^c mice versus untreated NOMID^c mice (NOMID^c mice): lost significantly less body weight | increased number of osteoclasts on trabecular and cortical bone surfaces (NOMID^c mice): prevented | skin lesions and death over the 7-wk period (NOMID^c mice; untreated: ∼35% skin lesions, 20% died): neither occurred | IC50 ([3]; read-out: IC50, LPS-induced production of IL-1β): 0.001 to 0.01 µM | IC50 ([3]; read-out: IC50, LPS-induced production of IL-6): ~0.1 µM | IC50 ([3]; read-out: IC50, LPS-induced production of TNF-α): 0.001 to 0.01 µM | half-life (Pharmacokinetics): long | volume of distribution (Pharmacokinetics): high | oral bioavailability (Pharmacokinetics; po): high | cross-reactivity on p38β (p38β): crossed over | nigericin-induced activation of caspase-1 (fluorescent foci) [4]: no effect | joint destruction, 3D µCT reconstruction (SCW-induced arthritis; 5 mg/kg CDD-450 2×/day): joint protective effects | paw swelling (SCW-induced arthritis): inhibited | bone mineral density (SCW-induced arthritis; µCT at day 21): preserved | IL-1β secretion by LPS-primed WT and NOMID BMMs (WT and NOMID BMMs): inhibited | inhibition of the cardiac hERG channel (cardiac hERG channel): did not inhibit | LPS activation of the ERK1/2 pathway (U937 cells): no inhibitory effect | LPS activation of the JNK pathway (U937 cells): no inhibitory effect | MK2 phosphorylation induced by LPS (U937 cells): blocked | cytotoxicity [5]: not cytotoxic | NLRP3 expression ([1]; 100 ng/ml LPS): no effect | IL-18 expression ([1]; 100 ng/ml LPS): no direct effect | LPS-induced IL-1β mRNA expression [1, 9]: inhibited | LPS-induced IL-6 mRNA expression [1, 9]: inhibited | LPS-induced TNF-α mRNA expression [1, 9]: inhibited | expression of NLRP3 interacting partners ASC, caspase-1 and NEK7 ([1]; not depicted): no effect | tolerability of concomitant exposure to CDD-450 chow and tamoxifen ([6]; WT mice): not well tolerated | body weight of WT mice, CDD-450 chow versus normal chow ([6]; no tamoxifen): gained body weight undistinguishably | body weight of WT mice, CDD-450 chow plus tamoxifen, compared with normal chow ([6]; tamoxifen for 2 wk): lost body weight | potency differential for inhibiting the 193 kinases tested (193 kinases): > 350 × | persistence of efficacy in blocking LPS-induced TNF-α expression after dosing [7]: up to 4 wk | IL-1β mRNA instability in human PBMC ([8]; 10 ng/ml LPS 3 h then actinomycin D): promoted | LPS-stimulated IL-1β secretion by healthy control PBMC ([8]; 100 ng/ml LPS 16 h at 37°C): reduced | IL-1β secretion by CAPS PBMC ([8]; 16 h at 32°C, spontaneous): reduced | degradation of TNF-α mRNA induced by LPS in human PBMC ([8]; not depicted): accentuated
